Reference: ChEMBL document CHEMBL4411301, “Design, Biological Evaluation, and Molecular Modeling of Tetrahydroisoquinoline Derivatives: Discovery of A Potent P-Glycoprotein Ligand Overcoming Multidrug Resistance in Cancer Stem Cells” (J Med Chem, 2019)
pEC50: −log10 of the molar value. Active and inactive are the calls of the source. The rule behind the calls is not given here.

Assays:
[1] = target: T1, ATP-dependent translocase ABCB1 (Homo sapiens, UniProt P08183); assay: Inhibition of MDR1 (unknown origin) expressed in MDCK cells assessed as increase in calcein-AM accumulation after 30 mins by calcein-AM dye based fluorescence assay; type: cell-based; settings: read-out: EC50
In short: (§1)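 MDCK-MDR1 or MDCK-MRP1 cells seeded at 30,000/well and grown to confluence overnight. Compound (0.1–100 µM final, in medium) incubated 30 min at 37 °C, then calcein-AM added (2.5 µM final) for 30 min. Cells washed with ice-cold PBS and read at ex 485/em 535 nm. EC50 fitted from % fluorescence increase over untreated vs log dose. Mean ± SEM, three experiments in triplicate.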

[2] = target: Multidrug resistance-associated protein 1 (Homo sapiens, UniProt P33527); assay: Inhibition of MRP1 (unknown origin) expressed in MDCK cells assessed as increase in calcein-AM accumulation incubated for 30 mins by calcein-AM dye based fluorescence assay; type: cell-based; in short: as §1
[3] = target: T2, Broad substrate specificity ATP-binding cassette transporter ABCG2 (Homo sapiens, UniProt Q9UNQ0); assay: Inhibition of BCRP (unknown origin) expressed in MDCK cells assessed as reduction in Hoechst 33342 efflux preincubated for 30 mins followed by Hoechst 3334 addition measured after 30 mins by fluorescence assay; type: cell-based; settings: for EC50: mdck
T2 sequence (Q9UNQ0 whole entry): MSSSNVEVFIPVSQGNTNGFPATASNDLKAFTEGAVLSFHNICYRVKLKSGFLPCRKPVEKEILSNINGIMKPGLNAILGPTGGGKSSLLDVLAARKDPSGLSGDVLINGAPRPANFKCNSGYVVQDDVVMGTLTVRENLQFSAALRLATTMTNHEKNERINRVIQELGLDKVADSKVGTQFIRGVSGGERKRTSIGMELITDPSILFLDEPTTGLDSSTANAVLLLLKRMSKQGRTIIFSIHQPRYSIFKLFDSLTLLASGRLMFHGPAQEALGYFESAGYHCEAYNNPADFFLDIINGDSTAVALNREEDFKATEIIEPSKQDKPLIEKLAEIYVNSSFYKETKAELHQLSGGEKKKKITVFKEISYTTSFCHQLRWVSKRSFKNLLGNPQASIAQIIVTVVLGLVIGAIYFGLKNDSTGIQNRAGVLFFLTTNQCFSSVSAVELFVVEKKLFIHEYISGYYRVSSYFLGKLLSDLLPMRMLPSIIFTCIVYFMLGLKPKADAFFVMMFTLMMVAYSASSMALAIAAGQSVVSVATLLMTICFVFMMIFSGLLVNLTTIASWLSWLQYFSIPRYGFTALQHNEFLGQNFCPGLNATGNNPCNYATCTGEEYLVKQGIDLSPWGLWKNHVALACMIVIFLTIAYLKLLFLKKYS
In short: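 MDCK-BCRP monolayers (30,000 cells/well, confluent overnight) preincubated 30 min at 37 °C with compound (0.1–100 µM final). Hoechst 33342 then added (8 µM final) for 30 min. Cells fixed 20 min in 4% PFA, washed with ice-cold PBS and read at ex 340/em 485 nm. EC50 fitted from % fluorescence increase over basal vs log dose. Mean ± SEM, three experiments in triplicate.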

[4] = target: MDR1 (ABCB1, P-glycoprotein) (Homo sapiens, UniProt P08183); assay: Activity at MDR1 in human Caco2 cells assessed as efflux ratio of apparent permeability from basolateral to apical side over apical to basolateral side; type: cell-based; settings: Caco-2
In short: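 Caco-2 cells grown 21 days on filter inserts, then washed with HBSS and equilibrated 30 min at 37 °C. Compound at 100 µM added to the donor side and incubated 120 min at 37 °C. Papp in nm/s calculated as (VA/Area) × ([drug]acceptor/[drug]initial)/time, membrane area 0.11 cm2. BA/AB ratio from two independent experiments.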

[5] = target: T1, ATP-dependent translocase ABCB1; assay: Inhibition of MDR1 (unknown origin) expressed in MDCK1 cells assessed as potentiation of doxorubicin-induced decrease in cell proliferation at 1 uM administered alone on day 2 followed by drug addition day 3 along with doxorubicin addition by MTT assay; type: cell-based
In short: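 MDCK-MDR1 cells, 10000/well. On day 2, compound alone at 10 nM, 100 nM or 1 µM. On day 3, medium replaced with compound alone or with 10 µM doxorubicin; 48 h assay. MTT 0.5 mg/mL for 3–4 h at 37 °C, formazan dissolved in DMSO/EtOH 1:1, absorbance read at 570/630 nm. Solvent 1% v/v DMSO. Mean ± SEM, two experiments in triplicate; one-way ANOVA.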

[6] = target: T1, ATP-dependent translocase ABCB1; assay: Inhibition of MDR1 in human primary glioblastoma stem cells assessed as increase in intracellular doxorubicin accumulation at 10 to 10000 nM after 3 hrs by spectrofluorimetric analysis; type: cell-based
In short: (§2)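 Differentiated or stem cells from primary glioblastoma or mesothelioma of 3 patients (stem cells used within passage 6). Incubated 3 h with 5 µM doxorubicin, alone or with compound (DMSO 1% v/v). Washed, lysed in ethanol/0.3 N HCl, doxorubicin fluorescence read at ex 475/em 553 nm and expressed as nmol/mg cell protein via calibration curve. Duplicates, n=3, mean ± SEM.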

[7] = target: T1, ATP-dependent translocase ABCB1; assay: Inhibition of MDR1 in human primary mesothelioma stem cells assessed as increase in intracellular doxorubicin accumulation at 10 to 10000 nM after 3 hrs by spectrofluorimetric analysis; type: cell-based; in short: as §2
[8] = organism: Homo sapiens; assay: Induction of intracellular doxorubicin accumulation in human differentiated primary glioblastoma cells at 10 to 10000 nM after 3 hrs by spectrofluorimetric analysis; type: functional, cell-based; in short: as §2
[9] = organism: Homo sapiens; assay: Induction of intracellular doxorubicin accumulation in human differentiated primary mesothelioma stem cells at 10 to 10000 nM after 3 hrs by spectrofluorimetric analysis; type: functional, cell-based; in short: as §2
[10] = target: T1, ATP-dependent translocase ABCB1; assay: Inhibition of MDR1 in human primary glioblastoma stem cells assessed as increase in doxorubicin-induced reduction in cell viability at 10 nM after 72 hrs by ATPlite luminescence assay; settings: 0.01 µM
In short: (§3)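 Primary glioblastoma or mesothelioma differentiated and stem cells incubated 72 h with medium, 5 µM doxorubicin, 10 nM compound or 1 µM elacridar, alone or combined (DMSO 1% v/v). Viability by ATPlite luminescence as % of untreated RLU. Quadruplicates, n=3, mean ± SEM, one-way ANOVA.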

[11] = organism: Homo sapiens; assay: Potentiation of doxorubicin-induced cytotoxicity in human differentiated primary glioblastoma cells assessed as increase in doxorubicin-induced reduction in cell viability at 10 nM after 72 hrs by ATPlite luminescence assay; type: functional, cell-based; in short: as §3
[12] = target: T1, ATP-dependent translocase ABCB1; assay: Inhibition of MDR1 in human primary mesothelioma stem cells assessed as increase in doxorubicin-induced reduction in cell viability at 10 nM after 72 hrs by ATPlite luminescence assay; settings: 0.01 µM; in short: as §3
[13] = organism: Homo sapiens; assay: Potentiation of doxorubicin-induced cytotoxicity in human differentiated primary mesothelioma cells assessed as increase in doxorubicin-induced reduction in cell viability at 10 nM after 72 hrs by ATPlite luminescence assay; type: functional, cell-based; in short: as §3
[14] = organism: Homo sapiens; assay: Induction of doxorubicin accumulation in P-gp knocked out human primary glioblastoma stem cells co-expressing CRISPR-Cas at 10 nM after 3 hrs by spectrofluorimetric analysis; type: functional
In short: (§4)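 Patient-derived glioblastoma (line 4, patient #2) or mesothelioma (line 5, patient #1) stem cells, untreated, scrambled CRISPR-Cas or P-gp CRISPR-Cas knockout. Incubated 3 h with 5 µM doxorubicin. Cells lysed in ethanol/0.3 N HCl and doxorubicin read fluorimetrically at ex 475/em 553 nm, converted to nmol/mg protein by calibration. Duplicates, n=3, mean ± SEM, one-way ANOVA.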

[15] = organism: Homo sapiens; assay: Induction of doxorubicin accumulation in P-gp knocked out human primary mesothelioma stem cells co-expressing CRISPR-Cas at 10 nM after 3 hrs by spectrofluorimetric analysis; type: functional; in short: as §4
[16] = Cytotoxicity against human GSC at 10 nM after 24 hrs by LDH release assay; settings: 0.01 µM
[17] = Cytotoxicity against human MSC at 10 nM after 24 hrs by LDH release assay; settings: 0.01 µM
[18] = target: T1, ATP-dependent translocase ABCB1; assay: Inhibition of MDR1 in human GSC assessed as increase in doxorubicin-induced cell toxicity at 10 nM after 24 hrs by LDH release assay; settings: 0.01 µM
[19] = target: T1, ATP-dependent translocase ABCB1; assay: Inhibition of MDR1 in human MSC assessed as increase in doxorubicin-induced cell toxicity at 10 nM after 24 hrs by LDH release assay; settings: 0.01 µM
[20] = target: T1, ATP-dependent translocase ABCB1; assay: Inhibition of MDR1 in human primary glioblastoma stem cells assessed as increase in doxorubicin-induced reduction in cell viability at 10 nM after 24 hrs by LDH release assay; settings: 0.01 µM
[21] = organism: Homo sapiens; assay: Potentiation of doxorubicin-induced cytotoxicity in human differentiated primary glioblastoma cells assessed as increase in doxorubicin-induced reduction in cell viability at 10 nM after 24 hrs by LDH release assay; type: functional, cell-based
[22] = target: T1, ATP-dependent translocase ABCB1; assay: Inhibition of MDR1 in human primary mesothelioma stem cells assessed as increase in doxorubicin-induced reduction in cell viability at 10 nM after 24 hrs by LDH release assay; settings: 0.01 µM
[23] = organism: Homo sapiens; assay: Potentiation of doxorubicin-induced cytotoxicity in human differentiated primary mesothelioma cells assessed as increase in doxorubicin-induced reduction in cell viability at 10 nM after 24 hrs by LDH release assay; type: functional, cell-based

MDR1 (ABCB1, P-glycoprotein), sequence (P08183 whole entry): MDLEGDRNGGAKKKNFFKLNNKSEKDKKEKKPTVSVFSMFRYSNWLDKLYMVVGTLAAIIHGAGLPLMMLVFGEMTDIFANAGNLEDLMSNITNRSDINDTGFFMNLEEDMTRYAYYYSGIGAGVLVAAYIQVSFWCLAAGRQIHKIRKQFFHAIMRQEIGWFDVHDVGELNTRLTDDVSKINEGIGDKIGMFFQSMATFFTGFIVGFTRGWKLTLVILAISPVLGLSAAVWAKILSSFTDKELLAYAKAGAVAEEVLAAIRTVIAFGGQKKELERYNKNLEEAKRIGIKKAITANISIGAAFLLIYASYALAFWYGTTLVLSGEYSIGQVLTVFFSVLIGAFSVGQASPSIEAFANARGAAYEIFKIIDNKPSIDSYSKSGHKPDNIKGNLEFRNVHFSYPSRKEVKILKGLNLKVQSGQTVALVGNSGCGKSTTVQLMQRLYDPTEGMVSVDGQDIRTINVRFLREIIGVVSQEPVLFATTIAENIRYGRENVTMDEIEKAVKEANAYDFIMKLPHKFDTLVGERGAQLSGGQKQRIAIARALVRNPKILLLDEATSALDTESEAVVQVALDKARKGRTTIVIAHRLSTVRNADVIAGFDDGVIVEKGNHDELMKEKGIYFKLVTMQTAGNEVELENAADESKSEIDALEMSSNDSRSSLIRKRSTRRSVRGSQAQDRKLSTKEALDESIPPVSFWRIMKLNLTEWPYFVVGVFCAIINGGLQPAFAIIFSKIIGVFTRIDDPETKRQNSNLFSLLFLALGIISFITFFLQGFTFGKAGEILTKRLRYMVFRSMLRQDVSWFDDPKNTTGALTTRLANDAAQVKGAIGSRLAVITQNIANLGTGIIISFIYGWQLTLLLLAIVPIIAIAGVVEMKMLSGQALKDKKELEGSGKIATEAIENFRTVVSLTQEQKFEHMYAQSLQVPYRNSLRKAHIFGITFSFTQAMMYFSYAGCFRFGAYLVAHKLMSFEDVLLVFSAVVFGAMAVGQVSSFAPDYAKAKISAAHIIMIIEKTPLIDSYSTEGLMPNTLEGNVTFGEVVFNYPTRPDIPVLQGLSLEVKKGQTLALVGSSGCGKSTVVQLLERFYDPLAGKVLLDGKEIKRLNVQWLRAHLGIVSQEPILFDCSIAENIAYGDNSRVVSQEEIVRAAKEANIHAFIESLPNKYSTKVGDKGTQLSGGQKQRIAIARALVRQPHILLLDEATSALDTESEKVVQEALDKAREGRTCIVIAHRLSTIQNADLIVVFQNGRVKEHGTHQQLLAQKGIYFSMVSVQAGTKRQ
T1 sequence (P08183 whole entry): as above
Multidrug resistance-associated protein 1, sequence (P33527 whole entry): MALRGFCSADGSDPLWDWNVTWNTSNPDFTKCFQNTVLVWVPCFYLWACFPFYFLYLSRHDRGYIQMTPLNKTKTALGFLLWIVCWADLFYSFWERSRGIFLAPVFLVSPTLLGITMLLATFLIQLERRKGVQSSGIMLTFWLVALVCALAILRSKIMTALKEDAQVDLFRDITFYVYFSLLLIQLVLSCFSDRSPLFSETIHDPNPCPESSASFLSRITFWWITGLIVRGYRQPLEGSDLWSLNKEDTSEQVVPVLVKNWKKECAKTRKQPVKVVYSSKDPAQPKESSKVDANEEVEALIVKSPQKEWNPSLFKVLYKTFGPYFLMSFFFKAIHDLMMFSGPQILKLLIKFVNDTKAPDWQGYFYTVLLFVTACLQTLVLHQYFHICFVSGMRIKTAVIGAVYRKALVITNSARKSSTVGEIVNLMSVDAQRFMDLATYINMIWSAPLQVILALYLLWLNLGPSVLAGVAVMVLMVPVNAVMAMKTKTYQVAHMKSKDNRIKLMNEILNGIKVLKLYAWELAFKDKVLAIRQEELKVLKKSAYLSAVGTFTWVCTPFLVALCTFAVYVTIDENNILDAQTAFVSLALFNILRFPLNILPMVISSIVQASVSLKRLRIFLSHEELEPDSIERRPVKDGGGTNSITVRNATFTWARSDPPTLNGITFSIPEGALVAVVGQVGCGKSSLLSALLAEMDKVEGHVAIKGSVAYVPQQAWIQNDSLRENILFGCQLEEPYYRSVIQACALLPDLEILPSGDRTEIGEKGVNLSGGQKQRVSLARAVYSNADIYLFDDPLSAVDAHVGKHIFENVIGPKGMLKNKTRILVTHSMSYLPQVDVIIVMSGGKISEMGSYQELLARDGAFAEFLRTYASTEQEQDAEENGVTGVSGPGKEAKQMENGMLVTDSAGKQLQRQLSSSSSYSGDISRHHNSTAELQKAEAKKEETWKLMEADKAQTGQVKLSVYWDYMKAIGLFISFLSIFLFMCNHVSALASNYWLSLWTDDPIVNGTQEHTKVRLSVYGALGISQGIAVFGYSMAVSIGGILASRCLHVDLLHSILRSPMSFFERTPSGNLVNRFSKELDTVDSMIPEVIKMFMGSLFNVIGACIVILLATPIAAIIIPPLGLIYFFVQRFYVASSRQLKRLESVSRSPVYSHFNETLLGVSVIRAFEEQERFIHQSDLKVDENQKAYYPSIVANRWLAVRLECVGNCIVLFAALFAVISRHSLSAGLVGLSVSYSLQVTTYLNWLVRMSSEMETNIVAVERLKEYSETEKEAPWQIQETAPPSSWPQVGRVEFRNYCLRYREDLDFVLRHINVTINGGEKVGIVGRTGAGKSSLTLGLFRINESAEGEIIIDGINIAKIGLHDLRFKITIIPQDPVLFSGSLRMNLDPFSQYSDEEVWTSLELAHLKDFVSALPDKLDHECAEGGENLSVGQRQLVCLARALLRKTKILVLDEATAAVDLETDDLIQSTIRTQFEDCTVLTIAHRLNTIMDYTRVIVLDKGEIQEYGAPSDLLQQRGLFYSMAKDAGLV

## COc1cc2c(cc1OC)CN(Cc1ccc(-c3ccc(NS(=O)(=O)c4ccccc4)cc3)cc1)CC2
[1]
  pEC50: 6.06
[2]
  EC50: Not Active
[3]
  EC50: Not Active
[4]
  efflux ratio: 15

## COc1cc2c(cc1OC)CN(Cc1ccc(-c3ccc4[nH]cnc4c3)cc1)CC2
[1]
  pEC50: 5.16
[2]
  EC50: Not Active
[3]
  EC50: Not Active
[4]
  efflux ratio: 9.2

## COc1cc2c(cc1OC)CN(Cc1ccc(-c3ccc4c(ccn4S(=O)(=O)c4ccccc4)c3)cc1)CC2
[1]
  pEC50: 4.72
[2]
  EC50: Not Active
[3]
  EC50: Not Active
[4]
  efflux ratio: 4.2

## COc1cc2c(cc1OC)CN(Cc1ccc(-c3ccc(N(S(=O)(=O)c4ccccc4)S(=O)(=O)c4ccccc4)cc3)cc1)CC2
[1]
  pEC50: 7.82
[2]
  EC50: Not Active
[3]
  EC50: Not Active
[4]
  efflux ratio: > 20
[5]
  inhibition (INH): Active
[6]
  inhibition (INH): Active
[7]
  inhibition (INH): Active
[8]
  Activity: inactive
[9]
  Activity: inactive
[10]
  inhibition (INH): Active
[11]
  Activity: inactive
[12]
  inhibition (INH): Active
[13]
  Activity: inactive
[14]
  Activity: inactive
[15]
  Activity: inactive
[16]
  Activity: Non-Toxic
[17]
  Activity: Non-Toxic
[18]
  inhibition (INH): Active
[19]
  inhibition (INH): Active
[20]
  inhibition (INH): Active
[21]
  Activity: inactive
[22]
  inhibition (INH): Active
[23]
  Activity: inactive

## COc1cc2c(cc1OC)CN(Cc1ccc(-c3ccc4[nH]ncc4c3)cc1)CC2
[1]
  pEC50: 6.05
[2]
  EC50: Not Active
[3]
  EC50: Not Active
[4]
  efflux ratio: 12

## CCCNC(=O)Nc1ccc(-c2ccc(CN3CCc4cc(OC)c(OC)cc4C3)cc2)cc1
[1]
  pEC50: 5.96
[2]
  EC50: Not Active
[3]
  EC50: Not Active
[4]
  efflux ratio: 17.6

## COc1cc2c(cc1OC)CN(Cc1ccc(-c3ccc(NS(C)(=O)=O)cc3)cc1)CC2
[1]
  pEC50: 5.28
[2]
  EC50: Not Active
[3]
  EC50: Not Active
[4]
  efflux ratio: 5

## COc1cc2c(cc1OC)CN(Cc1ccc(-c3ccc4[nH]c(=O)[nH]c4c3)cc1)CC2
[1]
  pEC50: 4.53
[2]
  EC50: Not Active
[3]
  EC50: Not Active
[4]
  efflux ratio: 15

## CCCCNC(=O)Nc1ccc(-c2ccc(CN3CCc4cc(OC)c(OC)cc4C3)cc2)cc1
[1]
  pEC50: 6.49
[2]
  EC50: Not Active
[3]; read-out: EC50
  pEC50: 4.34
[4]
  efflux ratio: 12.8

## COc1cc2c(cc1OC)CN(Cc1ccc(-c3ccc4c(c3)CC(=O)N4)cc1)CC2
[1]
  pEC50: 5.83
[2]
  EC50: Not Active
[3]
  EC50: Not Active
[4]
  efflux ratio: 3.6
